Sampled rows, rich in hits. Any-hit rate of the full collection: about 3%.
Kir21 inh: inhibitors of mouse Kir2.1 inward-rectifier potassium channel. HEK293-Kir2.1, FluxOR thallium flux fluorescence; stronger effect = lower value. B-score at 10 µM. Inward rectifier potassium channel 2 (Mus musculus), P35561. 310,000 compounds, 0.85% hits;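 active = fluorescence ratio B-score at or below minus 3 SD of library scores, with starting-brightness B-score within 2 SD, cut at about -4.2 in these data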;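 note: channel flux triggered by added potassium and thallium sulfate stimulus; B-score of peak minus minimum fluorescence over baseline after thallium stimulus; more negative B-score means stronger Kir2.1 block with less thallium influx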
Target sequence (P35561 whole entry, looked up): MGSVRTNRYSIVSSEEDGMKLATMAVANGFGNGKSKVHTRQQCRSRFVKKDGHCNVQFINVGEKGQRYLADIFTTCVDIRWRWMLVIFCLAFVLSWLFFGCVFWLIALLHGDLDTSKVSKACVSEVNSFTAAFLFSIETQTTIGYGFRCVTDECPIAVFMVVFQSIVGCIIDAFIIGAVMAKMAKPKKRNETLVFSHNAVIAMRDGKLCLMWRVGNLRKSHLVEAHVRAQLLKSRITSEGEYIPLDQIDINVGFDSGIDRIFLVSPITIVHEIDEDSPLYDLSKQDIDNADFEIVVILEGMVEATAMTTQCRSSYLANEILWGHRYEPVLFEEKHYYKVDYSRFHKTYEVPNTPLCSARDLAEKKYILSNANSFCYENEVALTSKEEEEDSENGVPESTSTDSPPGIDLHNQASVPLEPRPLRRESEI
TRPC6 inh: mouse TRPC6 channel inhibitors, primary screen, cell-based, HEK293, membrane potential dye. ACh-evoked depolarization; stronger effect = lower value. B-score at 10 µM. 310,000 compounds, 1.1% hits;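 active = B-score under library mean minus 3 SD, initial fluorescence not abnormally high, positive integrated signal ratio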;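 note: B-score derived from integrated fluorescence ratio over the kinetic read; more negative B-score means stronger inhibition of depolarization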
TRPC4 agonist: activators of mouse TRPC4 channel, primary screen, Fluo4 calcium, HEK293 TRPC4beta/mu-opioid cells; 310,000 compounds, 0.49% hits; Short transient receptor potential channel 4 (Mus musculus), Q9QUQ5; Fluo4 calcium fluorescence; stronger effect = higher value; AID 2237, 2010; B-score at 10 µM;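 active = B-score above 5 SD of library B-scores, and initial fluorescence ratio not above library mean plus 5 SD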;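 note: positive B-score marks a calcium rise read as TRPC4 activation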
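Material: HEK293 stable line with TRPC4beta plus mu-opioid receptor; technique: Fluo4 calcium-sensitive dye fluorescence, kinetic, 1 Hz baseline; timing: Fluo4 dye loading 45 min at room temperature, 110 s recording; controls: assay buffer as low control, maximal DAMGO as high control; read-out: integrated baseline-normalised fluorescence ratio, converted to per-well B score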
TRPC6 activator: mouse TRPC6 channel activators, primary screen, cell-based, HEK293, membrane potential dye | Short transient receptor potential channel 6 (Mus musculus), Q61143 | HEK293-TRPC6 membrane potential dye fluorescence; stronger effect = higher value | B-score at 10 µM | 310,000 compounds, 0.13% hits | AID 2550, 2010;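 active = B-score of the integrated fluorescence ratio above library mean plus 3 SD, and starting fluorescence ratio within library mean plus 5 SD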;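 note: higher score means more depolarization so channel activation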
TRPC4 PAM: positive allosteric modulators of TRPC4, primary screen, cell-based, mouse TRPC4beta, HEK293 mu-opioid, Fluo-4 calcium | Short transient receptor potential channel 4 (Mus musculus), Q9QUQ5 | DAMGO EC20, Fluo-4 Ca2+ flux; stronger effect = higher value | B-score at 10 µM | 310,000 compounds, 0.42% hits | AID 2227, 2009;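 active = B-score of calcium response area above 5 SD of library B-scores, with initial fluorescence ratio within 5 SD of library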;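 note: B-score of integrated fluorescence ratio over time as area under calcium response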
TRPC4 inh: inhibitors of mouse TRPC4 channel, primary screen, Fluo4 calcium, HEK293 TRPC4beta/mu-opioid cells. DAMGO-evoked Fluo4 calcium flux; stronger effect = lower value. B-score at 10 µM. 300,000 compounds, 0.39% hits. AID 2247, 2010;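 active = B-score over 3 SD under the library average, no early fluorescence shift, positive overall ratio signal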
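Signal: kinetic Fluo4 fluorescence imaging of calcium influx. Material: stable TRPC4beta/mu-opioid receptor HEK293 cells. Probe or stimulus: DAMGO in two steps, submaximal then maximal.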
HEK293 TRPC6 ctr: parental HEK293 membrane potential modulation, confirmation, counter-screen for TRPC6 modulator project, cell-based. shares compounds with TRPC6 inh. membrane potential dye fluorescence. membrane potential signal change, % at 10 µM. 2,400 compounds, 51% hits;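 active = membrane potential signal moves up or down beyond 5 SD from buffer-only wells, on both duplicate plates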
HEK293 MPD ctr 2: second counter-screen for TRPC6 modulators: effect in parental HEK293 cells; membrane potential dye fluorescence; after compound, maximal acetylcholine stimulation; 2,400 compounds, 14% hits; shares compounds with TRPC6 inh; inhibition, % at 10 µM;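 active = membrane potential signal drops by more than 5 SD from the mean control signal, in both duplicate plates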;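 note: plate controls were acetylcholine ECmax control wells for no effect and buffer only wells for full effect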
TRPC4 ctr mod: TRPC4 modulation by TRPC6 hit compounds, confirmation, selectivity assay for TRPC6 modulator project, cell-based, HEK293 TRPC4/mu-opioid, membrane potential dye, mouse | shares compounds with TRPC6 inh | membrane potential fluorescence | percent change from control (negative = decrease, positive = increase), % at 10 µM | 2,400 compounds, 69% hits | AID 488927, 2010;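 active = membrane potential signal moved up or down beyond 5 SD of buffer control wells, in both duplicate plates, actives on both sides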;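 note: plate controls were assay buffer wells for no effect and DAMGO maximal-effect wells for full effect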
TRPC4/MOR inh 2: second selectivity test of TRPC6 modulators against mouse TRPC4; shares compounds with TRPC6 inh; HEK293 TRPC4/mu-opioid, membrane potential dye fluorescence; stimulated with maximal-effect DAMGO; inhibition, % at 10 µM; 2,400 compounds, 55% hits;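 active = drop in membrane potential signal beyond 5 SD of the control wells in both duplicate plates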;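 note: TRPC4 counter screen for TRPC6 hits run under conditions tuned for TRPC6 not TRPC4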
TRPC6 block conf: mouse TRPC6 channel inhibitors, confirmation, HEK293 cells, membrane potential dye, duplicate; shares compounds with TRPC6 inh; ACh-evoked depolarization; inhibition, % at 10 µM; 3,300 compounds, 43% hits; AID 488960, 2010;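 active = fluorescence ratio falls more than 5 SD below the full-stimulation control mean, in both duplicate runs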;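 note: integrated fluorescence ratio of peak minus minimum over baseline after agonist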
TRPC6 act conf: mouse TRPC6 channel activators, confirmation, HEK293 cells, membrane potential dye, duplicate; shares compounds with TRPC6 inh; HEK293-TRPC6 membrane potential dye fluorescence, FDSS; activation, % at 10 µM; 2,800 compounds, 11% hits; AID 488961, 2010;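 active = ratio signal rise beyond 5 SD above unstimulated control wells' mean, seen in both duplicate runs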;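 note: plate controls were buffer EC0 wells for no effect and acetylcholine ECmax response for full effect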
* hit, by the source's call.

Cc1cc(=O)n2nc(N3CCCC3C(=O)Nc3ccc(C(C)C)cc3)sc2n1 (stereo not drawn) was read as Kir21 inh -1.6, TRPC6 inh inactive, TRPC4 agonist inactive, TRPC6 activator inactive, TRPC4 PAM inactive and TRPC4 inh inactive.
For CCc1c(C)c(C#N)c2nc3ccccc3n2c1NCCN(C)C the results were Kir21 inh 0.17, TRPC6 inh -9.5*, TRPC4 agonist inactive, TRPC6 activator inactive, TRPC4 PAM inactive, TRPC4 inh inactive, HEK293 TRPC6 ctr -85%*, HEK293 MPD ctr 2 112%*, TRPC4 ctr mod -18%*, TRPC4/MOR inh 2 76%*, TRPC6 block conf 78%* and TRPC6 act conf inactive.
CCNC(=O)c1cc2c(=O)n3cccc(C)c3nc2n(CCc2ccccc2)c1=N was read as Kir21 inh 0.01, TRPC6 inh -7.4*, TRPC4 agonist inactive, TRPC6 activator inactive, TRPC4 PAM inactive, TRPC4 inh inactive, HEK293 TRPC6 ctr -141%*, HEK293 MPD ctr 2 74%*, TRPC4 ctr mod -28%*, TRPC4/MOR inh 2 48%*, TRPC6 block conf 63%* and TRPC6 act conf inactive.
COc1ccc(NCc2nnc(SCC(=O)Nc3ccccc3OC)o2)cc1 was read as Kir21 inh -0.01, TRPC6 inh inactive, TRPC4 agonist inactive, TRPC6 activator inactive, TRPC4 PAM inactive and TRPC4 inh inactive.
For CC1CCN(CC(C)OC(=O)c2ccc3c(c2)OCCO3)CC1 (stereo not drawn) the results were Kir21 inh -1.6, TRPC6 inh -5.2*, TRPC4 agonist inactive, TRPC6 activator inactive, TRPC4 PAM inactive, TRPC4 inh inactive, HEK293 TRPC6 ctr 120%*, HEK293 MPD ctr 2 inactive, TRPC4 ctr mod 15%*, TRPC4/MOR inh 2 inactive and TRPC6 block conf inactive.
Screening COC(=O)c1ccccc1OCC(=O)NC1CCCCC1 returned Kir21 inh -0.4, TRPC6 inh -5.3*, TRPC4 agonist inactive, TRPC6 activator inactive, TRPC4 PAM inactive, TRPC4 inh inactive, HEK293 TRPC6 ctr inactive, HEK293 MPD ctr 2 inactive, TRPC4 ctr mod 8.0%*, TRPC4/MOR inh 2 inactive and TRPC6 block conf inactive.

Compound activity from PubChem.
